ChEMBL document CHEMBL3779805, “Orally bioavailable pyridine and pyrimidine-based Factor XIa inhibitors: Discovery of the methyl N-phenyl carbamate P2 prime group” (Bioorg Med Chem, 2016)

Legend:
Coagulation factor XI = Coagulation factor XI (Homo sapiens, UniProt P03951)
Plasma = assay: Anticoagulant activity in human plasma assessed as concentration required for 50% increase in activated partial thromboplastin time by automated coagulation analyzer; assay type: functional
In short: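 aPTT clotting assay in pooled normal human plasma on an automated coagulation analyzer with commercial reagents. EC1.5x is the inhibitor plasma concentration giving a 50% increase in clotting time over the no-inhibitor control.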

Coagulation factor XI, sequence (P03951 19-387 limits assumed): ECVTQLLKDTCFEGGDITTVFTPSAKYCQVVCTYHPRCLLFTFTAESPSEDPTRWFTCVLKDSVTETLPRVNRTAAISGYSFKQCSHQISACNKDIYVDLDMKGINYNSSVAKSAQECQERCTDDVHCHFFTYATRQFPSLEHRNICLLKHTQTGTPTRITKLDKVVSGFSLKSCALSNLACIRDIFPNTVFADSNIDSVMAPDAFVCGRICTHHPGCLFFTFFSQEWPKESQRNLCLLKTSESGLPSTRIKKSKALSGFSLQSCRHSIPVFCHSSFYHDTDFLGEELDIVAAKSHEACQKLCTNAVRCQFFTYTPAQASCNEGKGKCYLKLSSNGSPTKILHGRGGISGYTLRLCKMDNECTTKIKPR
Coagulation factor XI, sequence (P03951 388-625 limits assumed): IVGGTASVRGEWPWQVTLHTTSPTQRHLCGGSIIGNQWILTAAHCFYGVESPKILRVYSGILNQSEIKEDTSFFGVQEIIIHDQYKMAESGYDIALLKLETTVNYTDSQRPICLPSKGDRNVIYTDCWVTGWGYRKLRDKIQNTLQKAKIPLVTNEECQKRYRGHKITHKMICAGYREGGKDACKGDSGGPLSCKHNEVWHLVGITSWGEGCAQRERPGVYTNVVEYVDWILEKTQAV

Structure (SMILES) | Ki (Coagulation factor XI) [nM] | EC1.5 (Plasma) [µM]
NC[C@H]1CC[C@H](C(=O)NC(Cc2ccccc2)c2cc(-c3ccc4c(N)noc4c3)ccn2)CC1 (mixture of isomers) | 9.2 | –
NC[C@H]1CC[C@H](C(=O)NC(Cc2ccccc2)c2cc(-c3cccc(C(=O)O)c3)ccn2)CC1 (mixture of isomers) | 205 | –
COc1n[nH]c2ccc(-c3ccnc(C(Cc4ccccc4)NC(=O)[C@H]4CC[C@H](CN)CC4)c3)cc12 (mixture of isomers) | 87 | >40
NC[C@H]1CC[C@H](C(=O)NC(Cc2ccccc2)c2cc(-c3ccc4[nH]nc(N)c4c3)ccn2)CC1 (mixture of isomers) | 53 | 26
NC[C@H]1CC[C@H](C(=O)NC(Cc2ccccc2)c2cc(-c3ccc4[nH]ncc4c3)ccn2)CC1 (mixture of isomers) | 61 | –
NC[C@H]1CC[C@H](C(=O)NC(Cc2ccccc2)c2cc(-c3ccc(N)nc3)ccn2)CC1 (mixture of isomers) | 24 | –
NC[C@H]1CC[C@H](C(=O)NC(Cc2ccccc2)c2cc(-c3ccc4c(N)nccc4c3)ccn2)CC1 (mixture of isomers) | 144 | –
NC[C@H]1CC[C@H](C(=O)NC(Cc2ccccc2)c2cc(-c3ccc4c(N)ncnc4c3)ccn2)CC1 (mixture of isomers) | 10 | 2.8
NC[C@H]1CC[C@H](C(=O)NC(Cc2ccccc2)c2cc(-c3ccc(N)c(C(=O)O)c3)ccn2)CC1 (mixture of isomers) | 5.3 | 0.8
COC(=O)Nc1ccc(-c2ccnc(C(Cc3ccccc3)NC(=O)[C@H]3CC[C@H](CN)CC3)c2)cc1 (mixture of isomers) | 12 | 3.7
NC[C@H]1CC[C@H](C(=O)NC(Cc2ccccc2)c2cc(-c3ccc4c(O)n[nH]c4c3)ccn2)CC1 (mixture of isomers) | 97 | –
NC[C@H]1CC[C@H](C(=O)NC(Cc2ccccc2)c2cc(-c3ccc4cn[nH]c4c3)ccn2)CC1 (mixture of isomers) | 87 | >40
Cn1[nH]c2ccc(-c3ccnc(C(Cc4ccccc4)NC(=O)[C@H]4CC[C@H](CN)CC4)c3)cc2c1=O (mixture of isomers) | 110 | –
NC[C@H]1CC[C@H](C(=O)NC(Cc2ccccc2)c2cc(-c3ccc(N)cc3)ccn2)CC1 (mixture of isomers) | 56 | 35
